Measured values taken from ChEMBL document CHEMBL1131139, “Synthesis and antibacterial activity of ketolides (6-O-methyl-3-oxoerythromycin derivatives): a new class of antibacterials highly potent against macrolide-resistant and -susceptible respiratory pathogens” (1998).
Converted amounts (≈) assume the structure as drawn.

Legend:
Type in all cases: functional
[1] = system: Staphylococcus aureus; experiment: In vitro inhibitory activity against Staphylococcus aureus (EryRi 011GO25i)
Procedure, shortened: (§1)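 Two-fold agar dilution on Mueller-Hinton agar (pH 7.4). Inoculum from overnight plate cultures suspended in Mueller-Hinton broth, adjusted to 10^9 CFU/mL, diluted 1:200 and spotted by multipoint inoculator at about 10^4 CFU/spot. Plates incubated 37 °C for 20 h. MIC taken as lowest concentration with no visible growth.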

[2] = system: Staphylococcus aureus; experiment: In vitro inhibitory activity against Staphylococcus aureus (EryRc 011CB20); procedure, shortened: as §1
[3] = system: Streptococcus pneumoniae; experiment: In vitro inhibitory activity against Streptococcus pneumoniae (032UC1); procedure, shortened: as §1
[4] = system: Staphylococcus aureus; experiment: In vitro inhibitory activity against Staphylococcus aureus (011UC4); procedure, shortened: as §1
[5] = system: Haemophilus influenzae; experiment: In vitro inhibitory activity against Haemophilus influenzae (351CB12); procedure, shortened: as §1
[6] = system: Streptococcus pyogenes; experiment: In vitro inhibitory activity against Streptococcus pyogenes (02A1UC1); procedure, shortened: as §1
[7] = system: Escherichia coli; experiment: In vitro inhibitory activity against Escherichia coli (250 UC5); procedure, shortened: as §1
[8] = system: Streptococcus pneumoniae; experiment: In vitro inhibitory activity against Streptococcus pneumoniae (EryRi 030SJ5i); procedure, shortened: as §1
[9] = system: Streptococcus pneumoniae; experiment: In vitro inhibitory activity against Streptococcus pneumoniae (EryRc 030SJ1); procedure, shortened: as §1
[10] = system: Staphylococcus epidermidis; experiment: In vitro inhibitory activity against Staphylococcus epidermidis (EryRi 012GO11i); procedure, shortened: as §1
[11] = system: Haemophilus influenzae; experiment: In vitro inhibitory activity against Haemophilus influenzae (351HT3); procedure, shortened: as §1

MIC [1] [µg/mL]	MIC [2] [µg/mL]	MIC [3] [µg/mL]	MIC [4] [µg/mL]	MIC [5] [µg/mL]	MIC [6] [µg/mL]	MIC [7] [µg/mL]	MIC [8] [µg/mL]	MIC [9] [µg/mL]	MIC [10] [µg/mL]	MIC [11] [µg/mL]	SMILES
0.6 (≈ 0.804 µM)	40 (≈ 53.6 µM)	0.02 (≈ 0.0268 µM)	0.08 (≈ 0.107 µM)	1.2 (≈ 1.61 µM)	0.04 (≈ 0.0536 µM)	40 (≈ 53.6 µM)	0.6 (≈ 0.804 µM)	40 (≈ 53.6 µM)	0.3 (≈ 0.402 µM)	2.5 (≈ 3.35 µM)	CC[C@H]1OC(=O)[C@H](C)C(=O)[C@H](C)[C@@H](O[C@@H]2O[C@H](C)C[C@H](N(C)C)[C@H]2O)[C@](C)(OC)C[C@@H](C)C(=O)[C@H](C)[C@H]2N(CCCNc3ccccc3)C(=O)O[C@]12C
5 (≈ 6.79 µM)	40 (≈ 54.4 µM)	0.15 (≈ 0.204 µM)	0.6 (≈ 0.815 µM)	40 (≈ 54.4 µM)	0.6 (≈ 0.815 µM)	40 (≈ 54.4 µM)	40 (≈ 54.4 µM)	40 (≈ 54.4 µM)	5 (≈ 6.79 µM)	40 (≈ 54.4 µM)	CC[C@H]1OC(=O)[C@H](C)C(=O)[C@H](C)[C@@H](O[C@@H]2O[C@H](C)C[C@H](N(C)C)[C@H]2O)[C@](C)(OC)C[C@@H](C)/C(=N\OCCNCc2ccccc2)[C@H](C)[C@@H](O)[C@]1(C)O
1.2 (≈ 1.91 µM)	40 (≈ 63.7 µM)	0.08 (≈ 0.127 µM)	1.2 (≈ 1.91 µM)	10 (≈ 15.9 µM)	0.15 (≈ 0.239 µM)	40 (≈ 63.7 µM)	40 (≈ 63.7 µM)	40 (≈ 63.7 µM)	1.2 (≈ 1.91 µM)	10 (≈ 15.9 µM)	CC[C@H]1OC(=O)[C@H](C)C(=O)[C@H](C)[C@@H](O[C@@H]2O[C@H](C)C[C@H](N(C)C)[C@H]2O)[C@](C)(OC)C[C@@H](C)C(=O)[C@H](C)[C@H]2N(N)C(=O)O[C@]12C
0.3 (≈ 0.352 µM)	20 (≈ 23.5 µM)	0.3 (≈ 0.352 µM)	0.6 (≈ 0.704 µM)	10 (≈ 11.7 µM)	0.04 (≈ 0.0469 µM)	40 (≈ 46.9 µM)	0.3 (≈ 0.352 µM)	5 (≈ 5.87 µM)	0.6 (≈ 0.704 µM)	40 (≈ 46.9 µM)	CC[C@H]1OC(=O)[C@H](C)C(=O)[C@H](C)[C@@H](O[C@@H]2O[C@H](C)C[C@H](N(C)C)[C@H]2O)[C@](C)(OC)C[C@@H](C)/C(=N\O[C@@H]2CCCN(Cc3ccc(-c4ccccc4)cc3)C2)[C@H](C)[C@@H](O)[C@]1(C)O
40	40	40	40	40	40	40	40	40	40	40	CC[C@H]1OC(=O)[C@H](C)C(=O)[C@H](C)[C@@H](O[C@@H]2O[C@H](C)C[C@H](N(C)C)[C@H]2O)[C@](C)(OC)C[C@@H](C)/C(=N\OC[C@@H](N)C(=O)[O-])[C@H](C)[C@@H](O)[C@]1(C)O.[K+]
0.08 (≈ 0.0968 µM)	40 (≈ 48.4 µM)	0.02 (≈ 0.0242 µM)	0.08 (≈ 0.0968 µM)	1.2 (≈ 1.45 µM)	0.02 (≈ 0.0242 µM)	40 (≈ 48.4 µM)	0.02 (≈ 0.0242 µM)	0.6 (≈ 0.726 µM)	0.04 (≈ 0.0484 µM)	1.2 (≈ 1.45 µM)	CC[C@H]1OC(=O)[C@H](C)C(=O)[C@H](C)[C@@H](O[C@@H]2O[C@H](C)C[C@H](N(C)C)[C@H]2O)[C@](C)(OC)C[C@@H](C)C(=O)[C@H](C)[C@H]2N(CCCCc3ccnc4ccc(OC)cc34)C(=O)O[C@]12C
0.3 (≈ 0.436 µM)	40 (≈ 58.1 µM)	10 (≈ 14.5 µM)	0.15 (≈ 0.218 µM)	10 (≈ 14.5 µM)	0.04 (≈ 0.0581 µM)	40 (≈ 58.1 µM)	1.2 (≈ 1.74 µM)	40 (≈ 58.1 µM)	0.15 (≈ 0.218 µM)	40 (≈ 58.1 µM)	CCCNCCO/N=C1\[C@H](C)C[C@@](C)(OC)[C@H](O[C@@H]2O[C@H](C)C[C@H](N(C)C)[C@H]2O)[C@@H](C)C(=O)[C@@H](C)C(=O)O[C@H](CC)[C@@](C)(O)[C@H](O)[C@H]1C
0.15 (≈ 0.201 µM)	40 (≈ 53.7 µM)	0.02 (≈ 0.0268 µM)	0.08 (≈ 0.107 µM)	2.5 (≈ 3.36 µM)	0.02 (≈ 0.0268 µM)	40 (≈ 53.7 µM)	0.3 (≈ 0.403 µM)	0.15 (≈ 0.201 µM)	0.04 (≈ 0.0537 µM)	1.2 (≈ 1.61 µM)	CC[C@H]1OC(=O)[C@H](C)C(=O)[C@H](C)[C@@H](O[C@@H]2O[C@H](C)C[C@H](N(C)C)[C@H]2O)[C@](C)(OC)C[C@@H](C)C(=O)[C@H](C)[C@H]2N(CCCCc3ccccc3)C(=O)O[C@]12C
5 (≈ 7.44 µM)	40 (≈ 59.5 µM)	0.02 (≈ 0.0298 µM)	0.15 (≈ 0.223 µM)	5 (≈ 7.44 µM)	0.04 (≈ 0.0595 µM)	40 (≈ 59.5 µM)	40 (≈ 59.5 µM)	10 (≈ 14.9 µM)	6 (≈ 8.93 µM)	10 (≈ 14.9 µM)	CC[C@H]1OC(=O)[C@H](C)C(=O)[C@H](C)[C@@H](O[C@@H]2O[C@H](C)C[C@H](N(C)C)[C@H]2O)[C@](C)(OC)C[C@@H](C)/C(=N\OC2CCNC2)[C@H](C)[C@@H](O)[C@]1(C)O (stereo not given in full)
10 (≈ 14.2 µM)	40 (≈ 56.8 µM)	0.6 (≈ 0.852 µM)	1.2 (≈ 1.7 µM)	40 (≈ 56.8 µM)	0.6 (≈ 0.852 µM)	40 (≈ 56.8 µM)	20 (≈ 28.4 µM)	40 (≈ 56.8 µM)	2.5 (≈ 3.55 µM)	40 (≈ 56.8 µM)	CC[C@H]1OC(=O)[C@H](C)C(=O)[C@H](C)[C@@H](O[C@@H]2O[C@H](C)C[C@H](N(C)C)[C@H]2O)[C@](C)(OC)C[C@@H](C)/C(=N\OC[C@@H](N)C(=O)OC)[C@H](C)[C@@H](O)[C@]1(C)O
